According to ChEMBL document CHEMBL4715714, “Design, synthesis and biological evaluation of thiosemicarbazones, hydrazinobenzothiazoles and arylhydrazones as anticancer agents with a potential to overcome multidrug resistance” (Eur J Med Chem, 2016):
Activity calls are given as the source filed them. The calls are words filed in the database; no cut-off is given here.

Tests used:
[1] = Selectivity ratio of IC50 for human MES-SA cells to IC50 for human MES-SA/DX5 cells incubated for 72 hrs by MTT assay; assay type: functional
How it was run: (§1)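 The selectivity ratio is the IC50 in P-gp-negative parental cells divided by the IC50 in the P-gp-positive resistant partner.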

MES-SA/Dx5 [2] = assay: Cytotoxicity against human MES-SA/DX5 cells transfected with mCherry fluorescent protein assessed as inhibition of cell proliferation incubated for 72 hrs by fluorescent assay; assay type: functional, cell-based; conditions: Homo sapiens, MES-SA/Dx5, 72 h
How it was run: (§2)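 MES-SA and MES-SA/Dx5 cells were made to stably express mCherry by lentiviral transduction. Cells were seeded at 5000 (96-well) or 2500 (384-well) per well, allowed to attach 24 h, then treated with compound dilutions for 72 h. Viability was read as fluorescence, excitation 585 nm, emission 610 nm.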

A2780 = assay: Cytotoxicity against human A2780 cells assessed as inhibition of cell proliferation incubated for 72 hrs by MTT assay; assay type: functional, cell-based; conditions: for IC50: A2780, 72 h
How it was run: (§3)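 Cells were seeded (10000/well for A2780, 5000/well for MES-SA/Dx5 and KB-3-1/V1) and left to attach 12 h, then exposed to compound for 72 h. Medium was removed, and MTT (0.83 mg/mL) was added for 1 h at 37 °C. Cells were lysed in DMSO and absorbance read at 540 nm. Signal was corrected for unstained lysate background, normalized to untreated cells, and IC50 taken from a sigmoidal dose-response fit.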

HFF = assay: Cytotoxicity against human HFF cells by MTT assay
MES-SA/Dx5 [3] = assay: Cytotoxicity against human MES-SA/DX5 cells incubated for 72 hrs in presence of efflux pump inhibitor, Tariquidar by MTT assay; assay type: functional, cell-based
How it was run: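 Run as the 72 h MTT viability readout (12 h attachment, MTT 0.83 mg/mL for 1 h, DMSO lysis, A540), with the P-gp inhibitor Tariquidar at 1 µM co-present. IC50 came from sigmoidal fits of 2 to 4 independent experiments.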

KB 3-1 = assay: Cytotoxicity against human KB-3-1 cells assessed as inhibition of cell proliferation incubated for 72 hrs by MTT assay; assay type: functional, cell-based; conditions: KB 3-1, 72 h; how it was run: as §3
MES-SA [4] = assay: Cytotoxicity against human MES-SA cells assessed as inhibition of cell proliferation incubated for 72 hrs by MTT assay; assay type: functional, cell-based; how it was run: as §3
[5] = (§4) Cytotoxicity against human A2780adr cells assessed as inhibition of cell proliferation incubated for 72 hrs by MTT assay; assay type: functional, cell-based; conditions: A2780 ADR; how it was run: as §3
MES-SA/Dx5 [6] = assay: Cytotoxicity against human MES-SA/DX5 cells assessed as inhibition of cell proliferation incubated for 72 hrs by MTT assay; assay type: functional, cell-based; conditions: MES-SA/Dx5, 72 h; how it was run: as §3
KB-V1 [7] = assay: Cytotoxicity against human KB-V1 cells assessed as inhibition of cell proliferation incubated for 72 hrs by MTT assay; assay type: functional, cell-based; conditions: KB-V1, 72 h; how it was run: as §3
MES-SA [8] = assay: Cytotoxicity against human MES-SA cells transfected with mCherry fluorescent protein assessed as inhibition of cell proliferation incubated for 72 hrs by fluorescent assay; assay type: functional, cell-based; how it was run: as §2
KB-V1 [9] = assay: Cytotoxicity against human KB-V1 cells assessed as inhibition of cell proliferation incubated for 72 hrs in presence of efflux pump inhibitor, Tariquidar by MTT assay; assay type: functional, cell-based
[10] = Selectivity ratio of IC50 for human KB-3-1 cells to IC50 for human KB-V1 cells incubated for 72 hrs by MTT assay; assay type: functional; how it was run: as §1
A2780 ADR [11] = assay: as §4; assay type: functional, cell-based; how it was run: as §3
A2780 ADR [12] = assay: Cytotoxicity against human A2780adr cells assessed as inhibition of cell proliferation incubated for 72 hrs in presence of efflux pump inhibitor, Tariquidar by MTT assay; assay type: functional, cell-based
[13] = Selectivity ratio of IC50 for human A2780 cells to IC50 for human A2780adr cells incubated for 72 hrs by MTT assay; assay type: functional; how it was run: as §1
[14] = Selectivity ratio of IC50 for human MES-SA cells transfected with mCherry to IC50 for human MES-SA/DX5 cells transfected with mCherry incubated for 72 hrs by fluorescent assay; assay type: functional
MES-SA/Dx5 [15] = assay: Reduction in P-gp expression in human MES-SA/DX5 cells at IC20 concentration incubated for 5 days by calcein-AM staining based flow cytometric analysis; assay type: functional, cell-based; conditions: time 5.0 day
How it was run: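 MES-SA/Dx5 cells were grown 5 days with compound at IC20 values calculated from viability assays, then recovered in drug-free medium refreshed every fifth day. At 80% confluency, cells were stained with Calcein AM with or without verapamil, with TO-PRO-3 excluding dead cells, and analysed by flow cytometry for the P-gp-negative fraction.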

MES-SA/Dx5 [16] = assay: Cytotoxicity against human MES-SA/DX5 cells transfected with mCherry fluorescent protein incubated for 72 hrs in presence of efflux pump inhibitor, Tariquidar by fluorescence assay; assay type: functional, cell-based
How it was run: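 The mCherry-expressing cells (lentiviral) were seeded at 5000 or 2500 per well, attached for 24 h, and exposed 72 h to compounds with Tariquidar coadministered. Live-cell signal was fluorescence at 585 nm excitation and 610 nm emission.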

[17] = Homo sapiens, MES-SA, 72 h, read-out: IC50
[18] = Homo sapiens, MES-SA, 72 h, read-out: pIC50 (converted)

Compound | Ratio IC50 [1] | IC50 (MES-SA/Dx5 [2]; read-out: IC50) [nM] | IC50 (MES-SA/Dx5 [2]; read-out: pIC50 (converted)) [nM] | IC50 (A2780; read-out: IC50) [nM] | IC50 (A2780; read-out: pIC50 (converted)) [nM] | Activity (HFF) | Activity (MES-SA/Dx5 [3]) | IC50 (KB 3-1; read-out: IC50) [nM] | IC50 (KB 3-1; read-out: pIC50 (converted)) [nM] | IC50 (MES-SA [4]; read-out: IC50) [nM] | IC50 (MES-SA [4]; read-out: pIC50 (converted)) [nM] | IC50 ([5]; read-out: IC50) [nM] | IC50 ([5]; read-out: pIC50 (converted)) [nM] | IC50 (MES-SA/Dx5 [6]; read-out: IC50) [nM] | IC50 (MES-SA/Dx5 [6]; read-out: pIC50 (converted)) [nM] | IC50 (KB-V1 [7]; read-out: IC50) [nM] | IC50 (KB-V1 [7]; read-out: pIC50 (converted)) [nM] | IC50 (MES-SA [8]; [17]) [nM] | IC50 (MES-SA [8]; [18]) [nM] | Activity (A2780 ADR [12]) | also measured
Cc1ccc(NC(=S)N/N=C/c2ccccn2)cc1 | 4.55 | 770 | 562 | 48 | 47.9 | Non-Toxic | Active | 740 | 724 | 396 | 363 | 64 | 63.1 | 76 | 72.4 | 920 | 891 | 790 | 759 | – | –
C/C(=N\NC(=S)Nc1ccc(C)cc1)c1ccccn1 | 6.25 | 29 | 25.7 | 17 | 16.2 | Non-Toxic | Active | 40.4 | 37.2 | 16 | 17 | 21 | 20.4 | 1.8 | 1.7 | 36 | 33.1 | 65 | 41.7 | – | Activity (KB-V1 [9]): Active; Ratio IC50 [10]: 1.15
COc1cc(N/N=C2/C(=O)Nc3ccccc32)ncn1 | – | – | – | – | – | – | – | – | 55000 | – | 91200 | – | – | – | 129000 | – | – | – | – | – | pIC50 (A2780): inactive; pIC50 (A2780 ADR [11]): inactive; IC50 (MES-SA [8]; mes-sa): Not Active
COc1cc(N/N=C(\C)c2ccccn2)ncn1 | 2.62 | 220 | 234 | 140 | 132 | Non-Toxic | Active | 360 | 355 | 260 | – | 27 | 25.7 | 95 | – | 490 | 490 | 260 | 339 | Active | Ratio IC50 [13]: 4.33
CCc1ccc(/C=N/Nc2cc(OC)ncn2)nc1 | 1.41 | 2110 | – | 1300 | 1290 | – | Active | 1230 | 1230 | 1550 | – | 630 | 617 | 1110 | – | 1570 | 1550 | 2330 | – | Active | Ratio IC50 [13]: 2.03
COc1ccc(NC(=S)N/N=C2\C(=O)Nc3ccccc32)cc1 | 1.87 | 4150 | – | 7490 | 7410 | – | inactive | 7820 | 7590 | 6100 | 6030 | 4840 | 4680 | 3590 | 3470 | 3780 | 3980 | 12100 | – | inactive | Activity (KB-V1 [9]): inactive; Ratio IC50 [13]: 1.6; Ratio IC50 [14]: 3.17; Ratio IC50 [10]: 2.04; inhibition (MES-SA/Dx5 [15]): Active; Activity (MES-SA/Dx5 [16]): inactive
C/C(=N\Nc1nc2ccccc2s1)c1ccccc1O | 1.91 | 11600 | 8910 | 8740 | 8320 | Toxic | Active | 14300 | 13800 | 12500 | 12300 | – | 9770 | 5520 | 5250 | 12100 | 11500 | 21600 | 21400 | – | Ratio IC50 [14]: 1.9; Activity (MES-SA/Dx5 [16]): Active
